Experimental data: the M2OR odorant receptor database

What follows are compounds tested against T1, UniProt L7MU75. Conditions: stereoisomer not certain.
T1 sequence (whole entry): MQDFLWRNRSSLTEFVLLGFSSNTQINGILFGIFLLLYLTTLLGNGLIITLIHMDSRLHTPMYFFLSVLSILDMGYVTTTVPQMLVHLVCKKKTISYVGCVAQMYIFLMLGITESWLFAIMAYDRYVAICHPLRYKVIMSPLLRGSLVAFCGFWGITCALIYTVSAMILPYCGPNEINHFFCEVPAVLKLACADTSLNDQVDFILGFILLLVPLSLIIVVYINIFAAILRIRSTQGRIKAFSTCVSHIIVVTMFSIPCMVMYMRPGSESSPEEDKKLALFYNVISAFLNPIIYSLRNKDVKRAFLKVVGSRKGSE
In short: (§1)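 Values were gathered from published papers (main text and supplementary material), with extra details requested from the original authors when needed, and checked for typos and inconsistencies. Each receptor–molecule pair is called responsive (active) if the original authors judged the measured signal statistically different from baseline, and non-responsive (inactive) otherwise. Assay methods varied by source, often transient mammalian cell-line luciferase assays. Recorded details include cell line, G-protein, co-transfected protein and tags.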
CCCCCC(C)O (stereo not drawn) was tested, and the “odorant receptor agonist call” value was “inactive”.
CCCCCCCCC=CC=O was tested, and the “odorant receptor agonist call” value was “inactive”.
In the case of CCc1nccnc1CC, the “odorant receptor agonist call” value is reported as “inactive”.
In the case of CC(C)C12CCC(C)(CC1)O2, the “odorant receptor agonist call” value is reported as “inactive”.
In the case of OCc1ccccc1, the “odorant receptor agonist call” value is reported as “inactive”.
C=C(C)C1CC=C(C)CC1 (stereo not drawn) was tested, and the “odorant receptor agonist call” value was “inactive”.
In the case of CC(C)CN, the “odorant receptor agonist call” value is reported as “inactive”.
With C1CCOCC1 the “odorant receptor agonist call” value was “inactive”.
For CCC(=O)OC, the “odorant receptor agonist call” value was “inactive”.
CC(C)CCN was tested, and the “odorant receptor agonist call” value was “inactive”.
With CCC(C)c1nccnc1OC (stereo not drawn) the “odorant receptor agonist call” value was “inactive”.
CCCCOC was tested, and the “odorant receptor agonist call” value was “inactive”.
With CCc1ncc(C)nc1CC the “odorant receptor agonist call” value was “inactive”.
In the case of C=CCCCCCC, the “odorant receptor agonist call” value is reported as “inactive”.
CC(C)=CCCC(C)CC=O (stereo not drawn) was tested, and the “odorant receptor agonist call” value was “inactive”.
CC(C)=CC1CC(C)CCO1 (stereo not drawn) was tested, and the “odorant receptor agonist call” value was “inactive”.
O=C(Cl)CCCCCCCC(=O)Cl was tested, and the “odorant receptor agonist call” value was “inactive”.
For CC1=CCC2CC1C2(C)C (stereo not drawn), the “odorant receptor agonist call” value was “inactive”.
For COc1cnccn1, the “odorant receptor agonist call” value was “inactive”.
CCCC(=O)OCC was tested, and the “odorant receptor agonist call” value was “inactive”.
In the case of CCOc1ccccc1, the “odorant receptor agonist call” value is reported as “inactive”.
In the case of CCC(=O)OC(C)(C)C, the “odorant receptor agonist call” value is reported as “inactive”.
For O=C(O)C1CCC1, the “odorant receptor agonist call” value was “inactive”.
In the case of CCCOC(=O)CCC, the “odorant receptor agonist call” value is reported as “inactive”.
O=c1ccc2ccccc2o1 was tested, and the “odorant receptor agonist call” value was “active”.
With CCCCOC(=O)CCC the “odorant receptor agonist call” value was “inactive”.
With COc1nccnc1C(C)C the “odorant receptor agonist call” value was “inactive”.
Cc1nccnc1C was tested, and the “odorant receptor agonist call” value was “inactive”.
In the case of CCCC(=O)OC, the “odorant receptor agonist call” value is reported as “inactive”.
CCC=O was tested, and the “odorant receptor agonist call” value was “inactive”.
With CC(O)c1ccccc1 (stereo not drawn) the “odorant receptor agonist call” value was “inactive”.
CC(C)=CCCC(C)=CCOC(=O)C(C)C was tested, and the “odorant receptor agonist call” value was “inactive”.
For CCCCCC(C)(C)O, the “odorant receptor agonist call” value was “inactive”.

Each compound was assayed against T2, UniProt L7N0P5. Conditions: stereoisomer not certain.
T2 sequence (whole entry): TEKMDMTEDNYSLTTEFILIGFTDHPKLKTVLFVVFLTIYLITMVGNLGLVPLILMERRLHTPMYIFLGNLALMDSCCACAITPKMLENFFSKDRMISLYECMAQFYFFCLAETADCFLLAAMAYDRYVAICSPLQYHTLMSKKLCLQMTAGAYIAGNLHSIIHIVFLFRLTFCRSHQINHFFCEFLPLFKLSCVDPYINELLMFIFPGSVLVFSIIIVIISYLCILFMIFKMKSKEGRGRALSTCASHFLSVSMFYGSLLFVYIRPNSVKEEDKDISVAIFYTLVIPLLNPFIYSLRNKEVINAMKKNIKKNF
In short: as §1
For CCc1nccnc1CC, the “odorant receptor agonist call” value was “active”.
With CCC(C)c1nccnc1OC (stereo not drawn) the “odorant receptor agonist call” value was “active”.
For CCc1ncc(C)nc1CC, the “odorant receptor agonist call” value was “active”.
In the case of COc1cnccn1, the “odorant receptor agonist call” value is reported as “active”.
In the case of COc1nccnc1C(C)C, the “odorant receptor agonist call” value is reported as “active”.
With Cc1nccnc1C the “odorant receptor agonist call” value was “active”.

These compounds were tested against T3, UniProt L7N210. Conditions: stereoisomer not certain.
T3 sequence (whole entry): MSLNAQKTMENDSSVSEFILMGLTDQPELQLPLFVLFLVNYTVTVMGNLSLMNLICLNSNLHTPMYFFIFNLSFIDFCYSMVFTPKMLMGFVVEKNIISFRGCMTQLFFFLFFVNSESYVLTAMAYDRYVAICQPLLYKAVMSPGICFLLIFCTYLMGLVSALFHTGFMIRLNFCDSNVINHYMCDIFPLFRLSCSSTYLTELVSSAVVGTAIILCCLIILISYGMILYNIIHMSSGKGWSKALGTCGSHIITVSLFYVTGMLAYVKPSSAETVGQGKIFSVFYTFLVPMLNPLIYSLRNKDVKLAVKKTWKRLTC
In short: as §1
CCCCCC(C)O (stereo not drawn) was tested, and the “odorant receptor agonist call” value was “inactive”.
In the case of CCCCCCCCC=CC=O, the “odorant receptor agonist call” value is reported as “inactive”.
With CCc1nccnc1CC the “odorant receptor agonist call” value was “inactive”.
In the case of C=C(C)C1CC=C(C)CC1 (stereo not drawn), the “odorant receptor agonist call” value is reported as “inactive”.
In the case of C1CCOCC1, the “odorant receptor agonist call” value is reported as “inactive”.
In the case of CC(C)CCN, the “odorant receptor agonist call” value is reported as “inactive”.
With CCC(C)c1nccnc1OC (stereo not drawn) the “odorant receptor agonist call” value was “inactive”.
CCc1ncc(C)nc1CC was tested, and the “odorant receptor agonist call” value was “inactive”.
For COc1cnccn1, the “odorant receptor agonist call” value was “inactive”.
For O=C(O)C1CCC1, the “odorant receptor agonist call” value was “inactive”.
With O=c1ccc2ccccc2o1 the “odorant receptor agonist call” value was “active”.
With COc1nccnc1C(C)C the “odorant receptor agonist call” value was “inactive”.
For CC(C)=CCCC(C)=CCOC(=O)C(C)C, the “odorant receptor agonist call” value was “inactive”.

Each compound was assayed against T4, UniProt Q3KPB0. Conditions: stereoisomer not certain.
T4 sequence (whole entry): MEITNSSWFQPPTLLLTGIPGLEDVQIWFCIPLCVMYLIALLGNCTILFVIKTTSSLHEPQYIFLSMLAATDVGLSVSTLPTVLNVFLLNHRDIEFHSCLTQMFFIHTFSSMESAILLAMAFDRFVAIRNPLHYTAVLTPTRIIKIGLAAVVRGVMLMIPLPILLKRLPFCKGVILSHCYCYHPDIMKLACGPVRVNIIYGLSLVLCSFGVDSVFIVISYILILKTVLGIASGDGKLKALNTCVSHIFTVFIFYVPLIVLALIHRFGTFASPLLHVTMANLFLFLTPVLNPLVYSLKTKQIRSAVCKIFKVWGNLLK
In short: as §1
For CCCCCC(C)O (stereo not drawn), the “odorant receptor agonist call” value was “inactive”.
With CCCCCCCCC=CC=O the “odorant receptor agonist call” value was “inactive”.
CCc1nccnc1CC was tested, and the “odorant receptor agonist call” value was “inactive”.
With C=C(C)C1CC=C(C)CC1 (stereo not drawn) the “odorant receptor agonist call” value was “inactive”.
For C1CCOCC1, the “odorant receptor agonist call” value was “inactive”.
In the case of CC(C)CCN, the “odorant receptor agonist call” value is reported as “inactive”.
In the case of CCC(C)c1nccnc1OC (stereo not drawn), the “odorant receptor agonist call” value is reported as “inactive”.
For CCc1ncc(C)nc1CC, the “odorant receptor agonist call” value was “inactive”.
With COc1cnccn1 the “odorant receptor agonist call” value was “inactive”.
In the case of O=C(O)C1CCC1, the “odorant receptor agonist call” value is reported as “inactive”.
In the case of COc1nccnc1C(C)C, the “odorant receptor agonist call” value is reported as “inactive”.
With CC(C)=CCCC(C)=CCOC(=O)C(C)C the “odorant receptor agonist call” value was “inactive”.

The compounds below were run against T5, UniProt Q3U0P3. Conditions: stereoisomer not certain.
T5 sequence (whole entry): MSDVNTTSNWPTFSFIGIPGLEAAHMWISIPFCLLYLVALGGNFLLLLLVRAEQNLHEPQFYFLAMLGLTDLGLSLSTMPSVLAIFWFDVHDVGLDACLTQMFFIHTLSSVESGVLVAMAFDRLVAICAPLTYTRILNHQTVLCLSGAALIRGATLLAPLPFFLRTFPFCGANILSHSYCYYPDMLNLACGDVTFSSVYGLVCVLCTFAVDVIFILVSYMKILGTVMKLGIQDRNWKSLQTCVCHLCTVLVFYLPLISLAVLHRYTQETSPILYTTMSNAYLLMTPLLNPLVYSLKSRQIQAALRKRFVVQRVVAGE
In short: as §1
With CCCCCC(C)O (stereo not drawn) the “odorant receptor agonist call” value was “inactive”.
For CCCCCCCCC=CC=O, the “odorant receptor agonist call” value was “inactive”.
In the case of CCc1nccnc1CC, the “odorant receptor agonist call” value is reported as “inactive”.
In the case of C=C(C)C1CC=C(C)CC1 (stereo not drawn), the “odorant receptor agonist call” value is reported as “inactive”.
C1CCOCC1 was tested, and the “odorant receptor agonist call” value was “inactive”.
For CC(C)CCN, the “odorant receptor agonist call” value was “inactive”.
For CCC(C)c1nccnc1OC (stereo not drawn), the “odorant receptor agonist call” value was “inactive”.
With CCc1ncc(C)nc1CC the “odorant receptor agonist call” value was “inactive”.
In the case of COc1cnccn1, the “odorant receptor agonist call” value is reported as “inactive”.
In the case of O=C(O)C1CCC1, the “odorant receptor agonist call” value is reported as “inactive”.
In the case of COc1nccnc1C(C)C, the “odorant receptor agonist call” value is reported as “inactive”.
CC(C)=CCCC(C)=CCOC(=O)C(C)C was tested, and the “odorant receptor agonist call” value was “inactive”.

What follows are compounds tested against T6, UniProt Q7TQU8. Conditions: stereoisomer not certain.
T6 sequence (whole entry): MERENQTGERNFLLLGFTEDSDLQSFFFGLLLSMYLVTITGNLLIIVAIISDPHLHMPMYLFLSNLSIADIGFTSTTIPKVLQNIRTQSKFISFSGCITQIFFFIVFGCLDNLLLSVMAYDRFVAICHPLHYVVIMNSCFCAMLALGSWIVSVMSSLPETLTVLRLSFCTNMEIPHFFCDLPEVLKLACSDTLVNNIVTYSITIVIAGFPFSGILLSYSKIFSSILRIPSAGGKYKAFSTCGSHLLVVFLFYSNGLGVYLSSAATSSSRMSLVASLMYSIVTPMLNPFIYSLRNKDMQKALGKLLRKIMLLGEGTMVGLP
In short: as §1
CCCCCC(C)O (stereo not drawn) was tested, and the “odorant receptor agonist call” value was “inactive”.
With CCCCCCCCC=CC=O the “odorant receptor agonist call” value was “inactive”.
For CCc1nccnc1CC, the “odorant receptor agonist call” value was “inactive”.
With C=C(C)C1CC=C(C)CC1 (stereo not drawn) the “odorant receptor agonist call” value was “inactive”.
With C1CCOCC1 the “odorant receptor agonist call” value was “inactive”.
With CC(C)CCN the “odorant receptor agonist call” value was “inactive”.
For CCC(C)c1nccnc1OC (stereo not drawn), the “odorant receptor agonist call” value was “inactive”.
With CCc1ncc(C)nc1CC the “odorant receptor agonist call” value was “inactive”.
COc1cnccn1 was tested, and the “odorant receptor agonist call” value was “inactive”.
With O=C(O)C1CCC1 the “odorant receptor agonist call” value was “inactive”.
In the case of COc1nccnc1C(C)C, the “odorant receptor agonist call” value is reported as “inactive”.
CC(C)=CCCC(C)=CCOC(=O)C(C)C was tested, and the “odorant receptor agonist call” value was “inactive”.
